A selection: hits, their analogues and other compounds. The true share with any hit is near 2.2%.
FN deposition inh: fibronectin deposition inhibition | AH1F fibroblasts, Alexa488-fibronectin deposition fluorescence, overnight | inhibition, % at 12.6 µM | 350,000 tested, 0.086% active | AID 743247;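 active = mean inhibition across replicates of 30% or more, regardless of how many single replicates reach that level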;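 note: positive control wells lacked labelled fibronectin entirely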
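test system = AH1F fibroblasts assembling fluorescent fibronectin matrix | quantity = 10000 AH1F cells per well | buffer or medium = DMEM plus 2% serum, read in PBS | doses = single dose, pinned | incubation = 1 h cell attachment, overnight exposure to compound and label | detection = fluorescence at 485 nm excitation, 525 nm emission | read-out basis = inhibition from reduced deposited-fibronectin fluorescence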
FGF22 binding: FGF22 (human) thermal shift binding; Q9HCT0; recombinant FGF22 thermal shift, SYPRO orange fluorescence; percent of sucrose octasulfate shift, DMSO zero; activity (Tm shift, normalised), % at 9.99 µM; 340,000 tested, 1.5% active;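 active = mean Tm shift, scaled 0 neutral to 100 positive control, at about 1.3% or above, every replicate too, limit read from the data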
SIRT5 inh: inhibitors of human sirtuin-5 desuccinylase; AID 652115; inhibition, % at 15 µM; 330,000 tested, 1.1% active; Q9NXA8; Purified SirT5, succinyl-peptide AMC, trypsin-coupled fluorescence; in the data active = inhibition above about 15%
PGC1a acetyl inh: PGC1a acetylation modulation, inhibitor mode; U2OS PGC1a acetylation, AlphaScreen anti-acetyl-lysine; with virally co-expressed GCN5 acetyltransferase; inhibition, % at 15.6 µM; 350,000 tested, 0.17% active; AID 651687;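 active = every replicate shows inhibition of at least 40%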;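 note: 0% = neutral control wells and 100% = positive control wells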
ERAP1 inh: ERAP1 (human) enzyme inhibition. Q9NZ08. recombinant ERAP1, Leu-AMC fluorescence, 60 min. inhibition, % at 10.7 µM. 340,000 tested, 0.15% active;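 active = mean replicate inhibition of at least 30%, or all replicates individually reaching that 30% level; inactive = mean below 30% and not every replicate reaching it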;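 note: 0% = neutral control wells and 100% = L-leucinethiol positive control wells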
Target sequence (Q9NZ08 whole entry, looked up): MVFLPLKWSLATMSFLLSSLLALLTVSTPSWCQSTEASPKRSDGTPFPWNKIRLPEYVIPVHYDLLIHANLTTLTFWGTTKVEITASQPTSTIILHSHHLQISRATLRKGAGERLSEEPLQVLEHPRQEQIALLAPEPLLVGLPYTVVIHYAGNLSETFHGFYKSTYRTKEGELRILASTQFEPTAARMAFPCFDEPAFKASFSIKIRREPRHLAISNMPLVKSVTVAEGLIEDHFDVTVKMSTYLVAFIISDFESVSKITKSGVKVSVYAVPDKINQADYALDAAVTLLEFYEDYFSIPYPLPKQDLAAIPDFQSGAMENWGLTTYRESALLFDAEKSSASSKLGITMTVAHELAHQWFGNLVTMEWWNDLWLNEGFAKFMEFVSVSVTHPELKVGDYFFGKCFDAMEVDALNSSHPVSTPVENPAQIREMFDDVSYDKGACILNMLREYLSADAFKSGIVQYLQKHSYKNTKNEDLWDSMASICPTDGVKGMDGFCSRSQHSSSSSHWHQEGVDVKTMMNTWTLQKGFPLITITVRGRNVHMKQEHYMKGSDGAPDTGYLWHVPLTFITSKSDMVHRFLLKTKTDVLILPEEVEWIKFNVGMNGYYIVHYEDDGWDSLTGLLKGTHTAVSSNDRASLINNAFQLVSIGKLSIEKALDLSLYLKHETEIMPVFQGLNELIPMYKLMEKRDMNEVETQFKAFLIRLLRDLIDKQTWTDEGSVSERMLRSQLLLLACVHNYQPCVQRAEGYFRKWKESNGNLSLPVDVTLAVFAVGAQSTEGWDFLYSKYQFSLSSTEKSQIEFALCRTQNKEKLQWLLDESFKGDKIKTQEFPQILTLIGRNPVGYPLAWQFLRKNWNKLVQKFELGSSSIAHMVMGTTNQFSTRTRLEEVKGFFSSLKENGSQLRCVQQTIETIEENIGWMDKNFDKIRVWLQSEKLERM
* hit, by the source's call; ! = not active in a repeat.

For c1ccc(N=C2SCCCS2)cc1 the results were FN deposition inh 3, FGF22 binding 43*, PGC1a acetyl inh 4 and ERAP1 inh 1.
Screening COC1=C(Nc2ccccc2OC)C(=O)c2ccccc2C1=O returned FN deposition inh 8, FGF22 binding 0, SIRT5 inh -1, PGC1a acetyl inh 12 and ERAP1 inh 6.
For O=C(C[C@H]1CC[C@@H](NC(=O)c2ccccc2)[C@H](CO)O1)NCCc1ccncc1 the results were FN deposition inh 3, FGF22 binding 0, SIRT5 inh 32*, PGC1a acetyl inh 4 and ERAP1 inh -1.
For O=S(=O)(NC(CO)Cc1ccccc1)c1ccc(Br)cc1F (stereo not given) the results were FN deposition inh 2, FGF22 binding 43*, PGC1a acetyl inh -15 and ERAP1 inh 0.
`CC(=O)c1cc(C)c(OCc2cn(CC(=O)c3ccc(O)cc3)nn2)c(C)c1` gave FN deposition inh 9, FGF22 binding 0, SIRT5 inh 1, PGC1a acetyl inh 4 and ERAP1 inh 1.
O=S(=O)(Nc1ccccc1N1CCOCC1)c1ccccc1C(F)(F)F was read as FN deposition inh 5, FGF22 binding 0, SIRT5 inh 7, PGC1a acetyl inh -41 and ERAP1 inh -1.
Screening C[C@@H]1CN([C@@H](C)CO)C(=O)c2cc(NS(=O)(=O)c3ccc(Cl)cc3)ccc2O[C@@H](C)CCCCO[C@H]1CN(C)S(=O)(=O)c1cn(C)cn1 returned FN deposition inh 0, FGF22 binding 1.4*, SIRT5 inh -2, PGC1a acetyl inh 0 and ERAP1 inh -3.
Screening Cc1ccc(-n2cc(CN3CCN(Cc4nccn4C)CC3)c(-c3ccc(F)cc3)n2)cc1 returned FN deposition inh 14, FGF22 binding 0, SIRT5 inh 112*, PGC1a acetyl inh -24 and ERAP1 inh -2.
Screening COc1ccc(CC(=O)NCC2CCCN(Cc3ccc(OC(F)(F)F)cc3)C2)cc1 (stereo not given) returned FN deposition inh 0, FGF22 binding 0, SIRT5 inh 21*, PGC1a acetyl inh -25 and ERAP1 inh -3.
C=C[C@H](COC(C)=O)N(C(=O)OC(C)(C)C)S(=O)(=O)c1ccc(Br)cc1 was read as FGF22 binding 0, SIRT5 inh -6, PGC1a acetyl inh -9 and ERAP1 inh 3.
For C[C@H]1CN([C@@H](C)CO)C(=O)CCCn2cc(nn2)CO[C@H]1CN(C)Cc1ccccc1 the results were FN deposition inh 3, FGF22 binding 0, SIRT5 inh 25*, PGC1a acetyl inh 6 and ERAP1 inh -2.
`CO[C@@H]1CN(C)C(=O)c2cc(NC(=O)c3ccc(-c4ccccc4)cc3)ccc2OC[C@@H](C)NC[C@@H]1C` gave FN deposition inh 16, FGF22 binding 0, SIRT5 inh 5, PGC1a acetyl inh -16 and ERAP1 inh -1.
COc1ccc(N2CCN(C(c3cccs3)C(C)NC(=O)c3ccc4c(c3)OCO4)CC2)cc1 (stereo not given) was read as FN deposition inh 19, FGF22 binding 43*, SIRT5 inh -6 and ERAP1 inh 1.
Screening CC(OC(=O)/C=C/c1ccccc1)C(=O)Nc1ccc2c(c1)OCCO2 (stereo not given) returned FN deposition inh 3, FGF22 binding 0, SIRT5 inh 20*, PGC1a acetyl inh -8 and ERAP1 inh -1.
COc1ccc2c3c(n(C)c2c1)[C@H](CO)N(C(=O)C1CCOCC1)CC31CCN(C(=O)C2CCOCC2)CC1 was read as FN deposition inh -13, FGF22 binding 0, SIRT5 inh 2 and ERAP1 inh 0.
For CC(C)(C)N1CC(C(=O)O)CC1=O (stereo not given) the results were FN deposition inh 1, FGF22 binding 43*, SIRT5 inh -3, PGC1a acetyl inh -2 and ERAP1 inh 3.
`C[C@@H]1CN([C@H](C)CO)C(=O)c2cccc(NS(=O)(=O)c3cn(C)cn3)c2O[C@H]1CN(C)C` gave FN deposition inh 3, FGF22 binding 0, SIRT5 inh -2, PGC1a acetyl inh 2 and ERAP1 inh -1.
Screening CCC(=O)N1[C@H](CO)[C@@H](c2ccc(-c3cccnc3)cc2)[C@@H]1CN(CC)C(C)=O returned FGF22 binding 0, SIRT5 inh 0, PGC1a acetyl inh 4 and ERAP1 inh 0.
`O=C(Nc1cc(S(=O)(=O)N2CCCCC2)ccc1Cl)c1ccccc1NS(=O)(=O)c1ccc(F)cc1` gave FN deposition inh -5, FGF22 binding 0, SIRT5 inh 1 and ERAP1 inh 6.
Screening COc1ccc(S(=O)(=O)Nc2ccc3c(c2)C(=O)N([C@@H](C)CO)C[C@@H](C)[C@H](CN(C)S(=O)(=O)c2ccccc2)OCCCC[C@H](C)O3)cc1 returned FGF22 binding 0, SIRT5 inh 22*, PGC1a acetyl inh -9 and ERAP1 inh -2.
Cc1noc(C)c1S(=O)(=O)N(C)C[C@H]1Oc2c(NC(=O)C3CCOCC3)cccc2C(=O)N([C@H](C)CO)C[C@H]1C was read as FN deposition inh -1 and PGC1a acetyl inh -1.
For CC(=O)Nc1ccc(NC(=O)CSc2nc(N)c(NC(=O)c3ccccc3F)c(=O)[nH]2)cc1 the results were FN deposition inh 2, FGF22 binding 0, SIRT5 inh 0 and ERAP1 inh 5.
Screening CC(=O)Nc1ccc(S(=O)(=O)/N=C2/NC(=O)/C(=C\c3ccco3)S2)cc1 returned FGF22 binding 0, SIRT5 inh 15*, PGC1a acetyl inh -6 and ERAP1 inh 11.
Screening O=C(O)CC1S/C(=N/N=C/c2ccc(Br)cc2)N(c2ccccc2)C1=O (stereo not given) returned FN deposition inh 6, FGF22 binding 1, SIRT5 inh 1, PGC1a acetyl inh 75* and ERAP1 inh 0.
Screening CCN(CC)C(=O)C1=C(C)N(Cc2ccc(F)cc2)C(=O)C(CC(=O)NCc2cccs2)C1 (stereo not given) returned FN deposition inh 13, FGF22 binding 0, SIRT5 inh -3 and PGC1a acetyl inh -6.
`CCOc1ccc(CCNC(=O)COc2cc(=O)n(C)c3ccccc23)cc1OCC` gave FN deposition inh 8, FGF22 binding 0, SIRT5 inh 6 and ERAP1 inh -13.
Screening COc1ccc(-c2nnc(SCCC(=O)O)n2-c2ccccc2)cc1OC returned FGF22 binding 0, SIRT5 inh 15* and ERAP1 inh 3.
C[C@H]1CCCCO[C@@H](CN(C)S(=O)(=O)c2ccc(Cl)cc2)[C@@H](C)CN([C@@H](C)CO)C(=O)c2cc(NS(C)(=O)=O)ccc2O1 was read as FGF22 binding 0, SIRT5 inh -3, PGC1a acetyl inh -4 and ERAP1 inh -1.
For Cc1ccc(S(=O)(=O)Oc2ccc(/C=C3\C(=N)N4N=C(S(C)(=O)=O)SC4=NC3=O)cc2)cc1 the results were FN deposition inh -13, FGF22 binding 0, SIRT5 inh 12, PGC1a acetyl inh 12 and ERAP1 inh 9.
For CC(=O)c1c(C)[nH]c(C(=O)Nc2ccc(F)cc2F)c1C the results were FN deposition inh -8, FGF22 binding 0, SIRT5 inh 1 and ERAP1 inh 2.
`Cc1ccc(NC(=O)CN2C(=O)N/C(=C/c3cc(C)n(-c4cccc(C(=O)O)c4)c3C)C2=O)cc1` gave FN deposition inh 22, FGF22 binding 44*, SIRT5 inh 19*, PGC1a acetyl inh 17 and ERAP1 inh -4.
